Compound activity as filed in PubChem BioAssay.
RORA act – RORA (human) activation; CHO-K1 Gal4-RORA LBD luciferase reporter, luminescence; percent increase over mock-subtracted basal signal; activation, % at 10 µM; 65,000 tested, 1.5% active; AID 560;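 active = activation above the mean of all tested compounds plus 3 SD, cut at about 49% in these data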;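 also: 0% = DMSO-treated RORA cells and 100% = added signal equal to DMSO minus mock-transfected cells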
HEK293 NFkB inh – lowers PMA/ionomycin-induced NF-kB signal in HEK293 cells | HEK-293 NF-kB luciferase reporter, luminescence | inhibition, % at 3 µM | 62,000 tested, 0.21% active | AID 465;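 active = inhibition above the mean of all tested compounds plus 3 SD, cut at about 40% in these data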;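 also: 0% = stimulated DMSO wells and 100% = 10 µM reference inhibitor 5653914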
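System – HEK-293 cells with stable firefly luciferase reporter driven by four HIV NF-kB elements · Doses – one dose, 3 µM · Schedule – 1 h compound pre-incubation, 16 h PMA/ionomycin at 37 °C · Technique – luminescence from luciferase substrate reagent · Measure – percent inhibition normalized per plate to DMSO and reference-inhibitor controls · Replicates – tested once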
D1 allo mod – allosteric modulators of human D1 dopamine receptor. P21728. HEK293 D1, CRE-luciferase, dopamine EC30 potentiation; actives deviate in either direction. B-score at 10 µM. 58,000 tested, 5.9% active;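 active = luminescence count or its row- and column-corrected plate score outside the 99.7% band of the plate's sample wells, on either side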
SF1 activator – activators of human nuclear receptor SF-1; Q13285; CHO-K1 Gal4-SF-1 LBD luciferase reporter; % increase over DMSO SF-1-specific signal; activation, % at 10 µM; 65,000 tested, 1.9% active; AID 522;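 active = activation above the mean activation of all tested compounds plus 3 SD, cut at about 50% in these data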
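Assay system: CHO-K1 cells co-transfected with Gal4 DBD–human SF-1 LBD, 5xGal4 luciferase reporter / Input: 4,000 cells per well / Incubation: 20 h compound exposure at 37 °C after 1 h cell settling / Detection: SteadyLite luciferase luminescence / Control set: DMSO negative control and −SF1 background wells / Replication: one test per compound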
JNK3 inh – JNK3 (human) kinase inhibition; purified JNK3 kinase activity, HTS; 60,000 tested, 0.61% active; inhibition, % at 8 µM; P53779; AID 746; in the data active = inhibition above about 17%;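 also: 0% = DMSO and 100% = reference inhibitor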
Target sequence (P53779 whole entry, looked up): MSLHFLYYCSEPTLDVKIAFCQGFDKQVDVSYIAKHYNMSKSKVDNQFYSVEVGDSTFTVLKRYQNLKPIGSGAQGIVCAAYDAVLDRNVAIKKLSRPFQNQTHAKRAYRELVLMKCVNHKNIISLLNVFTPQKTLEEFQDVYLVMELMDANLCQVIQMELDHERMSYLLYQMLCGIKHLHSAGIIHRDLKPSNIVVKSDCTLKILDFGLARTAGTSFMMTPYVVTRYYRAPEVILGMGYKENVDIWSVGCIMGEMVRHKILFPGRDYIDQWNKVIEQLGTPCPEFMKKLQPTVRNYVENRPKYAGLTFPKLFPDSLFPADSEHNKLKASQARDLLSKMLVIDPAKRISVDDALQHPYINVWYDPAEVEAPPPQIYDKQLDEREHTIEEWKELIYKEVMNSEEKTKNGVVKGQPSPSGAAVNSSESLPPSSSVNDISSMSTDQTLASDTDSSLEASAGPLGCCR
Numbers without * were called inactive; · = no result given. Most compounds without a hit are left out; they make up all but 7.9% or so of the library.

SMILES	RORA act	HEK293 NFkB inh	D1 allo mod	SF1 activator	JNK3 inh
CNc1oc(-c2ccc(OCc3ccccc3)cc2)nc1C#N	27	15	-0.43	58*	5
Cc1cc(NC(=O)C2(c3ccccc3)CCCC2)no1	-32	7	-0.35	9	1
O=C1c2cccnc2C(=O)N1C1CCCCC1	-14	-9	0.77	-22	1
Cn1c2ccccc2c2ncn(CCC3=CCCCC3)c(=O)c21	48	-2	1	51*	8
CCSc1ccccc1C(=O)NCc1ccc(S(N)(=O)=O)cc1	-9	18	-3*	-3	9
CCCc1nc2ccccc2c(C(=O)OC2CCOC2=O)c1CC (stereo not given)	7	16	1.8	5	1
COc1ccc(S(=O)(=O)n2nc(-c3cc(OC)c(OC)c(OC)c3)cc2N)cc1OC	-20	17	1.9	-10	6
Cc1c(C#N)c2ccccc2n1CC(=O)O	-7	12	0.058	-8	2
O=S(=O)(c1ccc2c(c1)OCCO2)N1CCC(c2nc3ccc(Cl)cc3[nH]2)CC1	-10	18	-1.7	-4	1
COc1ccc(-c2cc(C(F)(F)F)nc(N3CCOCC3)n2)cc1OC	-6	13	·	-13	·
COc1cc2c(cc1OC)C(C(=O)NC1CC1)C1c3ccccc3CCN1C2=O (stereo not given)	11	2	0	2	-2
CC1(C)C(=O)OC(c2c(F)c(F)c(F)c(F)c2F)C2(CCCCC2)C1=O (stereo not given)	-10	11	-0.51	5	-6
CCN(C(=O)c1ccc(C(C)(C)C)cc1)c1nnc(Cn2nnc3ccccc32)s1	-66	40*	-1.3	-69	-5
CN1CCN(C(=O)c2cc3nc(-c4ccc(Cl)cc4)cc(C(F)(F)F)n3n2)CC1	-20	9	-3.7*	-2	-10
Cn1c(NCc2ccccc2Cl)nc2ccccc21	50*	-14	-1.2	46	-1
C=CCNc1oc(-c2ccc(OCC)cc2)nc1C#N	-13	-1	0.0058	21	-4
Cc1cc(NCCCN2CCOCC2)n2ncc(-c3ccccc3)c2n1	54*	-26	-1.2	107*	1
Cc1cc2n(n1)C(c1ccc(N(C)C)cc1)Nc1ccccc1-2 (stereo not given)	13	-12	1.1	75*	-7
COc1ccc(C(O)Cc2nc3ccccc3n2C)cc1OC (stereo not given)	5	10	-0.07	8	-1
CCCNC(=O)c1c(N)n(-c2cccc(OC)c2)c2nc3ccccc3nc12	-19	17	0.75	-5	7
CCN(CC)S(=O)(=O)c1ccc2nc(NC(=O)c3cccs3)sc2c1	49*	3	-0.38	25	-2
COC(=O)CSc1nc2cc(C)ccc2cc1C#N	17	-41	0.62	100*	-3
Cc1cc(C(=O)Nc2sc(C)c(-c3ccc(F)cc3)c2C(N)=O)no1	38	-54	-0.99	85*	0
O=C(Nc1ccc(Oc2ncccn2)cc1)c1ccco1	13	2	0.1	10	-3
COc1ccc(NC(=O)C2=C(C)C(=O)OC23CCC(C)CC3)c(OC)c1 (stereo not given)	-21	0	1.4	-6	4
SMILES	RORA act	HEK293 NFkB inh	D1 allo mod	SF1 activator	JNK3 inh
O=C(c1ccccc1Cl)N1CCc2ccccc2C1	-18	17	1.9	3	3
CC(=O)c1c(C)nc2cc(Cl)ccc2c1N	-25	2	0.3	-2	6
CCOC(=O)C1CCN(C(=O)COC(=O)COc2ccccc2OC)CC1	0	-8	-0.52	-4	0
OC(CN1CCN(c2ccccc2)CC1)c1ccc2c(c1)CCN2 (stereo not given)	13	0	-3*	-14	5
CCOc1c(C)cc2[nH]c(CCC(=O)O)nc2c1C	-14	·	-0.6	-5	-5
COc1ccc(CCNC(=O)c2ccc(CN3CCOCC3)cc2)cc1	-4	10	-0.3	3	·
Cn1c(C(=O)Nc2ccc3c(c2)OCO3)cc2sccc21	38	-20	-3	79*	-4
CNC(=O)C1C2C=CC3(O2)C1C(=O)N(CCOC)C3C(=O)NCc1ccc(OC)cc1 (stereo not given)	-9	17	·	10	·
O=S(=O)(c1ccc2ccccc2c1)N(CC(O)CN1CCOCC1)c1ccccc1 (stereo not given)	-4	·	-0.08	-3	-4
COc1ccc2nc(NC(=O)CSc3nc4ccccc4o3)sc2c1	35	5	-0.36	18	1
O=C1C(Cl)=C(NCC2CCCO2)C(=O)N1c1ccccc1 (stereo not given)	2	8	0.5	6	1
CN(C(=O)c1ccc(Cl)cc1)C1=CCCCC1CCC#N (stereo not given)	-10	13	0.92	-1	0
CC(=O)Nc1ccc(OCC(O)CN2CCN(c3cccc(Cl)c3)CC2)cc1 (stereo not given)	-8	14	-3.1*	-4	3
O=C1c2ccccc2C(Nc2ccc(Cl)cn2)N1c1cccnc1 (stereo not given)	-4	22	-0.021	16	-2
Cc1ccccc1Nc1nn2c(=O)c3ccccc3nc2s1	43	-24	-0.64	73*	26*
CCN(C(=O)CN1CCN(c2ccc(O)cc2)CC1)c1c(N)n(Cc2ccccc2)c(=O)[nH]c1=O	-15	16	-0.035	-8	0
CCCn1c(SCC(=O)N2CCCc3ccccc32)nnc1-c1ccccn1	-4	8	-0.41	-1	4
COCC(=O)Nc1ccccc1C(=O)Nc1ccc(OC)cc1	19	5	·	59*	-3
CCOC(=O)CC(=O)CSc1nc2ccc(C)cc2cc1C#N	20	-17	·	72*	2
COc1cccc(-c2nnc3sc(-c4cccs4)nn23)c1	30	·	·	70*	6
Oc1ccccc1CNn1cnnc1	-4	·	·	-14	-4
C/C(Cl)=C/Cn1c(SCC(C)C)nc2c1c(=O)[nH]c(=O)n2C	21	14	14*	-6	5
COc1cc(NC(=O)c2cc3nc(C)cc(C)n3n2)c(OC)cc1Cl	86*	-42	0.13	58*	-5
C=CCOc1ccc(/C=C/C(C)=N\O)cc1	86*	-14	-1.2	20	-1
Cc1ccccc1Cn1cc(NC(=O)c2noc3c2CC(C(C)(C)C)CC3)cn1 (stereo not given)	6	-1	4.1	-8	3
Cc1ccc(-c2nnc(SCC(=O)N3CCCC3)o2)cc1C	58*	-8	-0.087	37	-4
O=C(NCc1nc2ncc(Br)cc2[nH]1)c1ccccc1	-11	-13	-0.96	13	40*
O=C1c2cccnc2C(=O)N1Cc1ccc2c(c1)OCO2	-8	2	1.2	-9	-2
